Assay outcomes (PubChem BioAssay)
CHO parental Ca = ATP-evoked calcium signal inhibitors, parental CHO, primary screen, counter-screen for OX1R antagonist project, cell-based, fluorescence, Fluo-8 calcium dye; parental CHO-K1, ATP-induced calcium, Fluo-8 fluorescence; inhibition, % at 5.6 µM; hit rate 0.63% among 330,000; AID 463079, 2010;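 active = inhibition above that plate's mean sample inhibition plus 3 SD, cut at about 26% in these data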;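 also: 0% = ATP-challenged DMSO wells and 100% = DMSO wells without ATP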
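test system = CHO parental line | reagent = ATP stimulus | measured by = intracellular calcium via Fluo-8 no-wash fluorescent dye | control set = ATP and no-ATP DMSO wells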
TAAR1 antagonist = human TAAR1 antagonists, primary screen, Fluo-8 calcium fluorescence, CHO RD-HGA16 cells. AID 624466, 2012. inhibition, % at 3 µM. hit rate 1.5% among 360,000. antagonist;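 active = inhibition above a per-plate cutoff, the mean inhibition of test compounds on that plate plus 3 SD, cut at about 49% in these data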;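 also: 0% = DMSO plus EC80 beta-PEA response and 100% = DMSO alone without agonist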
Target sequence (Q96RJ0 whole entry, looked up): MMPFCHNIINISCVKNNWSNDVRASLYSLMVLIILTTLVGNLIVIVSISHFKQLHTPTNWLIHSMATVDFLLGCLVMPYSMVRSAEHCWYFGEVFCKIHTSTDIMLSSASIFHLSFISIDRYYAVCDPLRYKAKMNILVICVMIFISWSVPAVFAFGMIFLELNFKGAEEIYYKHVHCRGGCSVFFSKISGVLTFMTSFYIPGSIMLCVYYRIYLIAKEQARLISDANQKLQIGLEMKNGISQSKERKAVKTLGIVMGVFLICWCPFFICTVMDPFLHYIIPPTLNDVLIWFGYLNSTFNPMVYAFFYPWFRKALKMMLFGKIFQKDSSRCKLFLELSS
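Assay system: RD-HGA16 CHO cells with stable hTAAR1 and Gα16 / Reagent: EC80 β-phenethylamine stimulus / Doses: 3 µM, single point / Timing: dye loading 75 min at 37 °C, then 30 min room temperature / Measured by: Fluo-8 intracellular calcium dye fluorescence, real-time kinetic reads / Controls: vehicle wells and EC80 agonist wells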
OX1R antag-1 = OX1R (HCRTR1) antagonists, primary screen, fluorescence, CHO/OX1R cells, Fluo-8 calcium, orexin A. Orexin/Hypocretin receptor type 1 (Homo sapiens), O43613. Fluo-8 calcium fluorescence. inhibition, % at 5 µM. hit rate 0.43% among 330,000. AID 434989, 2010;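 active = inhibition above its plate's threshold, mean inhibition of all tested compounds on the plate plus 3 SD, cut at about 37% in these data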;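 also: 0% = orexin A challenge wells and 100% = SB-334867-A antagonist wells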
OX1R antag-2 = antagonists of human orexin 1 receptor (OX1R); OX1R-expressing cells, FRET antagonist read-out; hit rate 1.8% among 330,000; Orexin/Hypocretin receptor type 1 (Homo sapiens), O43613; inhibition, % at 6.6 µM; in the data active = inhibition mostly above about 38%, no sharp cut-off; inactive = mostly below about 40%;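 also: 0% = agonist challenge alone and 100% = reference antagonist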
TAAR1 agonist = human TAAR1 agonists, primary screen, Fluo-8 calcium fluorescence, CHO RD-HGA16 cells. Trace amine-associated receptor 1 (Homo sapiens), Q96RJ0. AID 624467, 2012. hit rate 0.99% among 360,000. activation, % at 3 µM. vehicle wells 0%, saturating PEA agonist 100%;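 active = activation above the mean activation of all test compounds in the run plus 3 SD, cut at about 38% in these data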
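Repeats: no replicates (n 1) | Material: CHO-derived RD-HGA16 cells with stable Gα16 and human TAAR1 | Technique: Kinetic Fluo-8 calcium fluorescence | Schedule: 17-24 h seeding, 75 min 37 °C dye, 30 min RT | Evaluation: % activation from peak over basal fluorescence ratio, DMSO-to-PEA scaled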
GPR7 antagonist = GPR7 receptor antagonists, primary screen, cell-based, fluorescence, single concentration; Neuropeptides B/W receptor type 1 (Homo sapiens), P48145; GPR7-expressing cells, fluorescence antagonist assay; inhibition, % at 4.4 µM; hit rate 1.1% among 290,000; in the data active = inhibition above about 16%, passing the limit was not always enough;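 also: cells stimulated with the agonist NPW; 0% = agonist with vehicle and 100% = vehicle without agonist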
Target sequence (P48145 whole entry, looked up): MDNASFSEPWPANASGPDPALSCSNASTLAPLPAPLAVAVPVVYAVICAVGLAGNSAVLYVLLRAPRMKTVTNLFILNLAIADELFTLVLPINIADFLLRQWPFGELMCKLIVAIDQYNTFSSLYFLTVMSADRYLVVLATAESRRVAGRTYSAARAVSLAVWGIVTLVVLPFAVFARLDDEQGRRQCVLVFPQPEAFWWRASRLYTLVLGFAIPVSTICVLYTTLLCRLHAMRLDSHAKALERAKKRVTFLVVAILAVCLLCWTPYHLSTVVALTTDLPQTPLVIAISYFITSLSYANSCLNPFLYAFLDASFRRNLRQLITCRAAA
The depositor's hits bear a star; · = not tested or not shown; ! = a repeat was not active. Only some compounds are listed: those with a hit (about 4.5% of all), similar ones and a draw of the others.

SMILES	CHO parental Ca	TAAR1 antagonist	OX1R antag-1	OX1R antag-2	TAAR1 agonist	GPR7 antagonist
O=C(c1cccc(S(=O)(=O)N2CCCCC2)c1)N(CCc1ccccc1)Cc1ccccc1	-17	24	-29	15	1	·
N#CC1=C(N)N2C(=C(C#N)C1c1ccc(Br)cc1)Nc1ccccc12 (stereo unspecified)	14	41	-2	76*	12	9
CC(=O)Nc1ccc(C(=O)NC2CCSc3ccccc32)cc1 (stereo unspecified)	-4	-1	-6	26	1	-7
Cc1cccn2c(=O)c3cc(C(=O)NCCc4ccccc4)c(=N)n(CCCn4ccnc4)c3nc12	-16	-23	-35	59*	11	-5
Oc1ccc(C[C@H]2CNC(=S)N2CC2CCCN2C[C@H](Cc2ccc(O)cc2)N2C[C@H](Cc3ccccc3)N(CC3CCCCC3)C2=S)cc1 (stereo partly specified)	·	-14	·	·	1	·
COc1cc(NC(=O)c2ccc3c(c2)OCO3)c2ncccc2c1	-12	6	-5	67*	7	-6
CC(=O)c1cccc(NC(=S)NCCc2ccc(Cl)cc2)c1	0	3	5	22	7	-2
COc1ccc(CCN2Cc3c(cccc3[N+](=O)[O-])C2=O)cc1OC	-2	1	-27	38*	1	-13
O=C(Nc1nc(-c2ccccc2)cs1)c1ccc2c(=O)n3c(nc2c1)CCCCC3	15	59*	21	51*	15	-13
COc1ccccc1CNC(=O)CCNS(=O)(=O)c1ccc2[nH]c(=O)oc2c1	-23	-24	-20	11	0	0
COC(=O)/C(=C(O)\C=C\c1ccccc1[N+](=O)[O-])c1nc2ccccc2[nH]1	-12	14	-23	56*	-3	-10
Cc1cccc(OCC(=O)Nc2ccc3oc(=O)ccc3c2)c1C	50*	21	2	15	3	5
COc1ccc(NC(=O)C2=CC(c3ccc(C)cc3)=NS(=O)(=O)N2C)cc1OC	3	1	-7	14	4	-4
COc1ccc(NC(=O)C[C@H]2C(=O)N(c3ccc(OC)cc3)C[C@@H]2C)cc1	·	-19	·	·	5	·
Nc1nonc1-n1nnc(C(=O)N/N=C/c2cc(Br)cs2)c1-c1ccccc1	1	1	1	51*	41*	-15
Cc1c(N2C(=O)c3cccc4cccc(c34)C2=O)cnn1C	-23	15	-19	51*	-1	-8
CC1C(=O)N(Cc2cn(CCC3OCCCO3)nn2)CCS(=O)(=O)N1Cc1ccc(-c2ccc(Cl)c(Cl)c2)cc1 (stereo unspecified)	·	69*	·	·	15	·
NNC(=O)c1sccc1OCc1ccc(Cl)cc1Cl	-29	13	-44	14	9	20*
O=C(Nc1cccc2cccnc12)c1ccc2c(c1)OCCO2	-10	7	11	67*	3	-6
O=[N+]([O-])c1cc([N+](=O)[O-])c2nonc2c1Nc1ccc(O)cc1	1	-9	6	76*	-1	-9
COCC1CCN(C(=O)C2CCC(=O)N(C3CCCCCC3)C2)CC1 (stereo unspecified)	·	-5	·	·	2	3
O=[N+]([O-])c1ccccc1Nc1cccc(F)c1	·	-17	·	·	-3	·
CC(C)CN(C(=O)COC(=O)c1ccc([N+](=O)[O-])o1)C1CCS(=O)(=O)C1 (stereo unspecified)	-5	-4	-11	75*	6	3
CCOC(=O)c1cccc(NC(=O)CCS(=O)(=O)c2ccc(Br)s2)c1	-17	4	-11	46*	16	-2
N#Cc1cc(-c2ccccc2)oc1NC(=O)c1ccco1	-9	15	-26	20	0	0
SMILES	CHO parental Ca	TAAR1 antagonist	OX1R antag-1	OX1R antag-2	TAAR1 agonist	GPR7 antagonist
CCC(C)Sc1cccc(-c2nc3cc(C)ccn3c2NCc2ccccc2)c1 (stereo unspecified)	17	77*!	20	34	6	·
COc1cc(NC(=O)COC(=O)Cc2ccsc2)cc(OC)c1	-7	9	16	12	0	·
CCN(Cc1ccccc1)c1ccc(/C=N/N=C(N)N)cc1	-7	-12	-27	3	2	-7
Cc1ccc(CCC(=O)NCc2ccccc2)o1	-20	4	-12	10	-1	-2
CCN(CC)S(=O)(=O)c1cccc(NC(=O)COc2ccc(C#N)cc2OC)c1	-10	5	-30	15	11	-15
COCCCN1C(=O)C(CC(=O)NCCN2CCOCC2)CC(C(=O)N2CCOCC2)=C1C (stereo unspecified)	·	-11	·	·	0	·
CN(C(=O)c1cccc(NC(=O)Cc2ccc(NC(=O)C3CCN(C(=O)CCc4ccccc4)CC3)cc2)c1)C1CCCC1	·	-11	·	·	1	·
CN(CC(=O)Nc1ccc(Cl)cc1)C(=O)c1cccc(S(=O)(=O)N2CCN(Cc3ccccc3)CC2)c1	37*	50*	32	36	18	·
CC(C)C[C@@H]1COc2cc(N3CCOCC3)ccc2S(=O)(=O)N1	·	20	·	·	0	·
CC(C)C(C(=O)NCc1ccccc1)N1CCN(CCN2CCOCC2)CC1 (stereo unspecified)	·	-11	·	·	0	·
COc1ccc(CCNC(=O)C(=O)NCC2OCCN2S(=O)(=O)c2ccccc2)cc1OC (stereo unspecified)	-6	-17	-5	21	3	-2
COc1ccccc1N=c1oc2cc(O)ccc2cc1C(=O)NCC1CCCO1 (stereo unspecified)	-4	20	2	20	12	11
COc1ccc(-c2cc(-c3ccco3)[nH]c(=O)c2C#N)cc1OC	2	-36	4	73*	6	0
Nc1nc(SCC(=O)c2ccc(Oc3ccccc3)cc2)n[nH]1	-5	10	4	5	1	4
CC(=O)Nc1cc(OC(C)=O)c2nonc2c1OC(C)=O	-2	-12	3	85*	21	6
O=C(/C=C/c1cccc([N+](=O)[O-])c1)Nc1cc(C(=O)O)cc(C(=O)O)c1	14	-8	-4	62*	4	-11
CC(=O)c1ccc2c3c(cccc13)C(=O)N(c1c(C)nn(C)c1C)C2=O	-12	1	-15	67*	3	-10
Cc1nn(-c2ccccc2)nc1C(=O)Nc1nnc(C(F)(F)F)s1	-3	-13	0	41*	4	-12
CCc1nnc(NC(=O)c2cc3ccccc3oc2=O)s1	-5	-10	-13	77*	4	15
